Reference: ChEMBL document CHEMBL4359867, “Design, synthesis and biological evaluation of novel 4-anilinoquinazoline derivatives as hypoxia-selective EGFR and VEGFR-2 dual inhibitors” (Eur J Med Chem, 2019)
pIC50: −log10 of the molar value. Active and inactive are the calls of the source. The rule behind the calls is not given here.

Legend:
A549 [1] = assay: Antiproliferative activity against human A549 cells assessed as inhibition of cell growth at 0.5 uM after 48 hrs under hypoxic condition (200 uM CoCl2) by CCk-8 assay relative to control (reference value: 59.94%); assay type: functional
Outline: (§1)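 RPMI-1640 with 10% fetal calf serum. Compounds dissolved in DMSO. Hypoxia produced chemically with cobalt(II) chloride; normoxic wells received no CoCl2. Viability read by CCK-8 (WST-8) at 450 nm, and inhibition ratio calculated against untreated control.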

A549 [2] = assay: Antitumour activity against human A549 cells xenografted in Balb/c mouse assessed as tumour growth inhibition at 10 mg/kg, po administered daily and mesured at day 17 relative to control; assay type: functional; settings: 408 h, read-out: TGI
Outline: (§2)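 Male BALB/c-nu mice, 1 × 10^7 A549 cells implanted sc in the flank. Dosing began seven days after implantation: 10 mg/kg oral, daily for 17 days, 5 mice per group, with a vehicle control group. Tumour size measured daily by caliper, with body weight and clinical signs also recorded daily. TGI calculated from volume changes relative to starting volumes versus control.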

A549 [3] = assay: Antitumour activity against human A549 cells xenografted in Balb/c mouse assessed as increase in tumour volume at 10 mg/kg, po administered daily and mesured after 7 days; assay type: functional, organism-based; outline: as §2
NCI-H446 [4] = assay: Antiproliferative activity against human NCI-H446 cells assessed as inhibition of cell growth at 0.5 uM after 48 hrs under hypoxic condition (200 uM CoCl2) by CCk-8 assay relative to control (reference value: 65.84%); assay type: functional; outline: as §1
NCI-H446 [5] = assay: Antiproliferative activity against human NCI-H446 cells assessed as inhibition of cell growth at 0.5 uM in hypoxia condition (200 uM CoCl2) and under irradiation at 8 Gy for 24 hrs and measured after 24 hrs by CCK8 assay (reference value: 68.77%); assay type: functional
A549 [6] = assay: Antiproliferative activity against human A549 cells assessed as inhibition of cell growth at 0.5 uM in hypoxia condition (200 uM CoCl2) and under irradiation at 8 Gy for 24 hrs and measured after 24 hrs by CCK8 assay (reference value: 64.135%); assay type: functional
[7] = biological target: Vascular endothelial growth factor receptor 2 (Homo sapiens, UniProt P35968); assay: Inhibition of N-terminal GST-tagged human VEGFR2 cytoplasmic domain (790 to 1356 residues) expressed in baculovirus expression system using FAM-22 peptide as substrate incubated for 10 mins followed by substrate addition by caliper method
Outline: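 Compounds (DMSO stocks 40 μM–0.2 nM, ten levels) tested in duplicate. Enzyme preincubated with compound 10 min at room temperature, then FAM-P22 peptide/ATP added and incubated at 28 °C. Stopped with EDTA-containing buffer. IC50 obtained by four-parameter Hill fit; staurosporine as reference.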

[8] = biological target: Epidermal growth factor receptor (Homo sapiens, UniProt P00533); assay: Inhibition of N-terminal GST-tagged human EGFR cytoplasmic domain (669 to 1210 residues) expressed in baculovirus expression system using FAM-22 peptide as substrate incubated for 10 mins followed by substrate addition by caliper method
[9] = Cytotoxicity against human NCI-H446 cells assessed as inhibition of cell growth at 0.5 uM after 48 hrs under normoxic condition by CCk-8 assay relative to control; assay type: cell-based; outline: as §1
A549 [10] = assay: Antiproliferative activity against human A549 cells assessed as hypoxic sensitive enhancement ratio in presence of CoCl2; assay type: functional
NCI-H446 [11] = assay: Antiproliferative activity against human NCI-H446 cells assessed as hypoxic sensitive enhancement ratio in presence of Cocl2 under irradiation; assay type: functional
NCI-H446 [12] = assay: Antiproliferative activity against human NCI-H446 cells assessed as hypoxic sensitive enhancement ratio in presence of CoCl2; assay type: functional
A549 [13] = assay: Antiproliferative activity against human A549 cells assessed as hypoxic sensitive enhancement ratio in presence of Cocl2 under irradiation; assay type: functional
[14] = Cytotoxicity against human A549 cells assessed as inhibition of cell growth at 0.5 uM after 48 hrs under normoxic condition by CCk-8 assay relative to control; assay type: cell-based; outline: as §1
A549 [15] = assay: Antitumour activity against human A549 cells xenografted in po dosed Balb/c mouse assessed as tumour growth inhibition administered daily for 18 days and […]; assay type: functional, organism-based
A549 [16] = assay: Antitumour activity against human A549 cells xenografted in Balb/c mouse assessed as tumour growth inhibition at 15 mg/kg, po administered daily and measured at day 18 relative to control; assay type: functional; settings: 432 h, read-out: TGI
Outline: (§3)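 Male BALB/c-nu mice carrying sc flank A549 xenografts (1 × 10^7 cells). Dosing began 6–7 days post-inoculation, with oral 5, 15 or 50 mg/kg daily for 18 days and 3 mice per group. Tumours measured by caliper on days 4, 6, 8, 11, 13, 15 and 18. TGI derived from volume change from dosing start relative to untreated controls.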

[17] = Toxicity in Balb/c mouse xenografted with human A549 cells assessed as effect on weight loss at 10 mg/kg, po measured up to 17 days; assay type: organism-based; settings: in vivo, 408 h; outline: as §2
A549 [18] = assay: Downregulation of VEGF expression in human A549 cells at 5 uM after 24 hrs under hypoxic condition by q-PCR analysis relative to control; assay type: functional
A549 [19] = assay: Downregulation of VEGF expression in human A549 cells at 5 uM after 24 hrs under normoxic condition by q-PCR analysis relative to control; assay type: cell-based; settings: a549, 24 h
A549 [20] = assay: Antitumour activity against human A549 cells xenografted in Balb/c mouse assessed as tumour growth inhibition at 50 mg/kg, po administered daily and measured at day 18 relative to control; assay type: functional; settings: 432 h, read-out: TGI; outline: as §3
A549 [21] = assay: Antitumour activity against human A549 cells xenografted in Balb/c mouse assessed as tumour growth inhibition at 5 mg/kg, po administered daily and measured at day 18 relative to control; assay type: functional; settings: 432 h, read-out: TGI; outline: as §3
[22] = Toxicity in Balb/c mouse assessed as effect on clinical signs at 100 mg/kg, po administered 5 times per week for 2 weeks; assay type: organism-based; settings: in vivo, 336 h
Outline: (§4)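 Male BALB/c-nu mice dosed orally at 100 mg/kg, five times a week for two weeks with two days off each weekend. Clinical signs of toxicity and body weight monitored.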

[23] = Toxicity in po dosed Balb/c mouse assessed as maximum tolerated dose administered 5 times per week for 2 weeks; assay type: organism-based; settings: in vivo
[24] = Toxicity in Balb/c mouse assessed as weight loss at 100 mg/kg, po administered 5 times per week for 2 weeks; assay type: organism-based; settings: in vivo, 336 h; outline: as §4
[25] = Toxicity in Balb/c mouse xenografted with human A549 cells assessed as reduction in body weight at 10 mg/kg, po measured up to 8 days; assay type: organism-based; settings: in vivo, 192 h; outline: as §2

Chain of Epidermal growth factor receptor (P00533 whole entry, the tested form may be a part): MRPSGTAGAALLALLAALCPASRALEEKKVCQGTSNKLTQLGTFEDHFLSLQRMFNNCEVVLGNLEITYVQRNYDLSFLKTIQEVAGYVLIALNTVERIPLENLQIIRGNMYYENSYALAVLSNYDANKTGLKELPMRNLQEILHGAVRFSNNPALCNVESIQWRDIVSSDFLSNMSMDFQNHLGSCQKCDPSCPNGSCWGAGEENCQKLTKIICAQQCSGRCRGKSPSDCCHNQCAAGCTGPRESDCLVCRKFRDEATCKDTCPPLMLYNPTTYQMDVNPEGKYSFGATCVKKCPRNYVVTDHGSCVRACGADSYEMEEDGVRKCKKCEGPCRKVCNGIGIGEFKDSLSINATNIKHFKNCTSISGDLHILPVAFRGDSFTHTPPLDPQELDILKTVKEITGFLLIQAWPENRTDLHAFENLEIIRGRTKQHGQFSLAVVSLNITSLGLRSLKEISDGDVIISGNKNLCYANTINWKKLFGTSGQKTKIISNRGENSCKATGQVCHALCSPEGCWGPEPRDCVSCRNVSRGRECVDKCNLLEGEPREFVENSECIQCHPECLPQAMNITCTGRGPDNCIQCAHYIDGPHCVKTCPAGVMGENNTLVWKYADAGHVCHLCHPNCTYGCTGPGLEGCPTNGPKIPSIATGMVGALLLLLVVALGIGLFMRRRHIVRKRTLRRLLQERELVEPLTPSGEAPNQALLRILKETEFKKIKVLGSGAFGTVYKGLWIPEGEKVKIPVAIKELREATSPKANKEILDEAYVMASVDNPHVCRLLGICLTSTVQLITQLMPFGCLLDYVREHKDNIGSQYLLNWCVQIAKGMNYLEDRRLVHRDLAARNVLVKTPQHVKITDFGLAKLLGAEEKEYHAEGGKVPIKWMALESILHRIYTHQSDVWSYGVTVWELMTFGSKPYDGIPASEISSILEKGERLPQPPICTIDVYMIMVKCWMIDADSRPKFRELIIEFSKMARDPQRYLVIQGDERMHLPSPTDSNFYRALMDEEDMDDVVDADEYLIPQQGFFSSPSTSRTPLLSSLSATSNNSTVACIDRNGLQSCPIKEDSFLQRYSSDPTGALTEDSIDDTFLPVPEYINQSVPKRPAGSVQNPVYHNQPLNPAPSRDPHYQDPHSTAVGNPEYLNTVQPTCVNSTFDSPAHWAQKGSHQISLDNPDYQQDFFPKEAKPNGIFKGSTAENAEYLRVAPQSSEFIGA
Chain of Vascular endothelial growth factor receptor 2 (P35968 whole entry, the tested form may be a part): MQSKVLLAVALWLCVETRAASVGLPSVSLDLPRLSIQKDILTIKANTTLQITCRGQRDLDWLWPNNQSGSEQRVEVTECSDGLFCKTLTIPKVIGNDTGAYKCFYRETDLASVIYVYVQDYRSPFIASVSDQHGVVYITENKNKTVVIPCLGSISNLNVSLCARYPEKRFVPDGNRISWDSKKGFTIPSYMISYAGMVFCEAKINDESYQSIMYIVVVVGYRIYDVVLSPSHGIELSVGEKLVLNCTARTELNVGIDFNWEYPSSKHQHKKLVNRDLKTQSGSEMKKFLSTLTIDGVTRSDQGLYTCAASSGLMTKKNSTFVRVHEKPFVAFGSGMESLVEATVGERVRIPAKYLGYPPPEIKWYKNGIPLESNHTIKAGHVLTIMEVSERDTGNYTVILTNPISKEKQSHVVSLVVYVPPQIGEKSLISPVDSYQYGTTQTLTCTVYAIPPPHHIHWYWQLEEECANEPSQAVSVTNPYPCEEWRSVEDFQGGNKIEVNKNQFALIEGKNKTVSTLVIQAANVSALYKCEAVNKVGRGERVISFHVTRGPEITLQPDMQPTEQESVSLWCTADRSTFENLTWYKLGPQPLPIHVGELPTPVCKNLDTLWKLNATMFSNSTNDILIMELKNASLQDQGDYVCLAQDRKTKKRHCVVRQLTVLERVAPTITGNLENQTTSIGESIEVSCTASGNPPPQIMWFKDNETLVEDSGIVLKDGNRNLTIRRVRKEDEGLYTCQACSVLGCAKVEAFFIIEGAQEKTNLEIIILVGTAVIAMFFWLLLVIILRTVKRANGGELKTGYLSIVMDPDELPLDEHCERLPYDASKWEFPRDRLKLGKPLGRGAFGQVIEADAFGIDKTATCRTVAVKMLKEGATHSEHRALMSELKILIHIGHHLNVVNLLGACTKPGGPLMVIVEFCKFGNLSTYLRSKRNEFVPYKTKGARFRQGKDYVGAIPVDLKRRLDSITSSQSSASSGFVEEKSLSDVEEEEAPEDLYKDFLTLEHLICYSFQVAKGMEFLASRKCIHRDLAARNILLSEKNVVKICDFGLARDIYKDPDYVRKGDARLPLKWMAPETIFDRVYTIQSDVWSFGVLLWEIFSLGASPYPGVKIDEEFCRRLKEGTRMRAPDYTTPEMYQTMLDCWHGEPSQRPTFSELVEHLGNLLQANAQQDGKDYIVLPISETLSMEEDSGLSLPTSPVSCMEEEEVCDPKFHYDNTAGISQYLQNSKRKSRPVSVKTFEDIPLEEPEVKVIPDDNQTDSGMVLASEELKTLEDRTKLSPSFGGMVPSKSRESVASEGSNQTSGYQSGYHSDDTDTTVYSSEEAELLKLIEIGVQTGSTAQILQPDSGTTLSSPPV

| SMILES | inhibition (INH) (A549 [1]) [%] | inhibition (INH) (NCI-H446 [4]) [%] | inhibition (INH) (NCI-H446 [5]) [%] | inhibition (INH) (A549 [6]) [%] | pIC50 [7] | pIC50 [8] | inhibition at 48 h, 0.5 µM [9] [%] | Ratio (A549 [10]) | Ratio (NCI-H446 [11]) | Ratio (NCI-H446 [12]) | Ratio (A549 [13]) | inhibition at 48 h, 0.5 µM [14] [%] | other results |
| --- | --- | --- | --- | --- | --- | --- | --- | --- | --- | --- | --- | --- | --- |
| COc1cc2/c(=N/c3ccc(Br)cc3F)nc[nH]c2cc1OCC1CCN(C)CC1 [VANDETANIB] | 67.26 | 77.67 | 82.02 | 81.44 |  |  |  |  |  |  |  |  | inhibition in vivo at 10 mg/kg (A549 [2]): 62.1%; Activity (A549 [3]): Active |
| COc1cc2c(Nc3ccc(F)c(F)c3)ncnc2cc1OCCOCCNC(=O)Cn1cnc([N+](=O)[O-])n1 |  |  |  |  | 5.96 | 8.43 |  |  |  |  |  |  |  |
| COc1cc2c(Nc3ccc(F)cc3Cl)ncnc2cc1OCCOCCNC(=O)Cn1cnc([N+](=O)[O-])n1 | 69.01 | 80.31 | 83.35 | 77.88 | 5.39 | 7.68 | 13.9 | 1.17 | 0.89 | 1.14 | 0.89 | 10.3 |  |
| COc1cc2c(Nc3ccc(Br)cc3F)ncnc2cc1OCCNC(=O)Cn1cnc([N+](=O)[O-])n1 | 72.99 | 76.34 | 79.03 | 80.3 | 7.06 | 7.36 | 16.8 | 1.19 | 0.85 | 1.07 | 0.9 | 14.9 |  |
| COc1cc2c(Nc3ccc(F)cc3Cl)ncnc2cc1OCCOCCOCCNC(=O)Cn1cnc([N+](=O)[O-])n1 |  |  |  |  | 5.54 | 7.89 |  |  |  |  |  |  |  |
| COc1cc2c(Nc3ccc(Cl)c(Cl)c3F)ncnc2cc1OCCOCCNC(=O)Cn1cnc([N+](=O)[O-])n1 | 82.25 | 77.9 | 85 | 80.7 | 7.17 |  | 20.5 |  |  |  |  | 13.8 | inhibition (A549 [15]): Dose-dependent effect; inhibition in vivo at 15 mg/kg (A549 [16]): 63.9%; inhibition in vivo at 10 mg/kg (A549 [2]): 49%; Activity (A549 [3]): Active; Activity [17]: Non-Toxic; fold change (FC) (A549 [18]): 0.0037; fold change (FC) (A549 [19]): 0.1833; inhibition in vivo at 50 mg/kg (A549 [20]): 76.3%; inhibition in vivo at 5 mg/kg (A549 [21]): 28.1% |
| COc1cc2c(Nc3ccc(Br)cc3F)ncnc2cc1OCCOCCOCCNC(=O)Cn1cnc([N+](=O)[O-])n1 | 74.36 | 78.81 | 84.92 | 80.36 | 6.66 | 8.31 | 20.4 | 1.2 | 0.91 | 1.08 | 0.9 | 16 |  |
| COc1cc2c(Nc3ccc(Br)cc3F)ncnc2cc1OCCOCCNC(=O)Cn1cnc([N+](=O)[O-])n1 | 75.86 | 84.37 | 88.66 | 86.41 | 7.43 | 8.23 | 18.9 | 1.32 | 0.93 | 1.17 | 0.96 | 6.75 | inhibition (A549 [15]): Dose-dependent effect; inhibition in vivo at 15 mg/kg (A549 [16]): 68.3%; inhibition in vivo at 10 mg/kg (A549 [2]): 63.9%; Activity (A549 [3]): Active; Activity [22]: Non-Toxic; MTD at 336 h [23]: 100 mg/kg; Activity [17]: Non-Toxic; fold change (FC) (A549 [18]): 0.0011; Activity [24]: Non-Toxic; fold change (FC) (A549 [19]): 0.1571; inhibition in vivo at 50 mg/kg (A549 [20]): 80.5%; inhibition in vivo at 5 mg/kg (A549 [21]): 31.2% |
| COc1cc2c(Nc3ccc(F)cc3)ncnc2cc1OCCOCCNC(=O)Cn1cnc([N+](=O)[O-])n1 | 72.53 | 78.7 | 80.58 | 76.94 | 6.06 | 7.78 | 11.1 | 1.25 | 0.86 | 1.13 | 0.86 | 8.43 |  |
| COc1cc2c(Nc3ccc(C)c(Br)c3)ncnc2cc1OCCOCCNC(=O)Cn1cnc([N+](=O)[O-])n1 | 65.39 | 77.71 | 80.1 | 69.18 | 6.39 | 9.43 | 18.6 | 1.15 | 0.86 | 1.08 | 0.8 | 5.48 |  |
| COc1cc2c(Nc3ccc(Br)cc3F)ncnc2cc1OCC1CCN(C)CC1 [VANDETANIB] |  |  |  |  |  |  | 25.6 |  |  |  |  | 21.1 | Activity [25]: Toxic |
| COc1cc2c(Nc3cccc(F)c3)ncnc2cc1OCCOCCNC(=O)Cn1cnc([N+](=O)[O-])n1 |  |  |  |  | 5.92 | 8.51 |  |  |  |  |  |  |  |
| COc1cc2c(Nc3ccc(F)c(F)c3)ncnc2cc1OCCOCCOCCNC(=O)Cn1cnc([N+](=O)[O-])n1 |  |  |  |  | 5.73 | 7.70 |  |  |  |  |  |  |  |
| COc1cc2c(Nc3ccc(C)c(Br)c3)ncnc2cc1OCCNC(=O)Cn1cnc([N+](=O)[O-])n1 |  |  |  |  | 6.74 | 7.73 |  |  |  |  |  |  |  |
| COc1cc2c(Nc3ccc(Br)cc3F)ncnc2cc1OCC1CCN(C(=O)Cn2cncc2[N+](=O)[O-])CC1 |  |  |  |  | 7.57 | 8.49 |  |  |  |  |  |  |  |
| COc1cc2c(Nc3ccc(C)c(Br)c3)ncnc2cc1OCCOCCOCCNC(=O)Cn1cnc([N+](=O)[O-])n1 |  |  |  |  | 6.61 | 8.20 |  |  |  |  |  |  |  |
| COc1cc2c(Nc3ccc(F)cc3Cl)ncnc2cc1OCCNC(=O)Cn1cnc([N+](=O)[O-])n1 |  |  |  |  | 6.29 | 7.32 |  |  |  |  |  |  |  |
